Rows were chosen to be rich in hits. Some 1.6% of all compounds tested hit in one or more screens of this group.
STEP inh: blocks human striatal-enriched tyrosine phosphatase. P54829. recombinant STEP, OMFP fluorogenic substrate, fluorescence. inhibition, % at 20 µM. 360,000 tested, 0.25% active. AID 588621;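 active means inhibition at 20 µM, scaled per plate between control wells, above about 37%, limit read from the data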
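Test system: STEP tyrosine phosphatase / Reagent: OMFP at 25 µM / Doses: 20 µM, 1% DMSO / Read-out: percent inhibition scaled to no-enzyme and uninhibited-enzyme controls, plate-pattern corrected / Detection: FITC-channel fluorescence of OMFP product / Medium: Bis-Tris buffer pH 6.0, 2.5 mM DTT, 0.005% Tween 20 / Schedule: 20 min at room temperature, dark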
Scp-1 inhibitor: Scp-1 (human) phosphatase inhibition; Q9GZU7; Recombinant Scp1, phosphopeptide, malachite green phosphate absorbance; inhibition, % at 20 µM; 340,000 tested, 0.88% active;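 active means inhibition above about 50% at 20 µM, limit read from the data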
Target sequence (Q9GZU7 76-261 limits assumed): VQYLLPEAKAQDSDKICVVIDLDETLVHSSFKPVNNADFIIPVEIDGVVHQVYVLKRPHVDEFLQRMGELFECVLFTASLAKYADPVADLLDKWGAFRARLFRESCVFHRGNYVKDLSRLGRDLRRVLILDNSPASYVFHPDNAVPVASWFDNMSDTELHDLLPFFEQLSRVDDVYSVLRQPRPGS
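Assay system: SCP-1 catalytic fragment, aa 76-261 | Buffer or medium: Tris acetate buffer pH 5.5 with MgCl2 and Tween-20 | Compound: One concentration, 20 µM, with 1.0% DMSO | Also added: Phospho 17-mer peptide substrate | Signal: Absorbance at 630 nm | Incubation: 45 min enzyme reaction at room temperature | Measure: % inhibition of SCP-1 phosphate liberation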
LMPTP block: blocks human LMPTP phosphatase. recombinant LMPTP-A, OMFP fluorogenic substrate, fluorescence intensity. inhibition, % at 20 µM. 360,000 tested, 0.22% active;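 active means compounds that cut the enzyme signal by at least half of the control window in the single-dose screen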
Target sequence (P24666 whole entry, looked up): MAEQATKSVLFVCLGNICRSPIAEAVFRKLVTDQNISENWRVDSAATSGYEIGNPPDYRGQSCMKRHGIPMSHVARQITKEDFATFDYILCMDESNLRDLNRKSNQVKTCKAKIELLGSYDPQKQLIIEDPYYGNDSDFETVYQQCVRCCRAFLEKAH
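Assay system: LMPTP-A phosphatase enzyme | Input: 0.625 nM enzyme | Also added: Fluorogenic phosphatase substrate OMFP at 400 µM final | Compound dosing: One test concentration per compound, 20 µM, with 3% DMSO overall | Schedule: 50 min enzyme reaction at room temperature, protected from light | Signal: Fluorescence intensity | Benchmarks: no-enzyme and uninhibited controls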
F508del corr: CFTR F508del correction in bronchial cells | CFBE cells, YFP halide quenching; stimulated with forskolin plus potentiator P3; % fluorescence drop versus neutral controls | activity (quench increase), % at 7.58 µM | 350,000 tested, 0.36% active | AID 720511;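 active means mean added fluorescence quench of at least 8% versus neutral control, with both replicates also reaching 8%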;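 further: cells transiently co-express mutant CFTR-F508del with the halide-sensitive YFP; corrector assay measuring rescue of mutant channel to the surface after 24 h compound exposure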
SUMO1-SIM PPI: SUMO1-SIM interaction modulation. P63165. SUMO1 binding to a labelled peptide, TR-FRET, 1 h. inhibition, % at 20 µM. 360,000 tested, 0.33% active; in the data active means inhibition above about 37%
Target sequence (P63165 whole entry, looked up): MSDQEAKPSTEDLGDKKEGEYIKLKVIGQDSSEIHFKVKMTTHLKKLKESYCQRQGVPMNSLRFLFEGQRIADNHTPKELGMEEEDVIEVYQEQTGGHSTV
DNMT1 block: blocks human DNA methyltransferase DNMT1; P26358; DNMT1 molecular beacon, Hinp1I cleavage, fluorescence; inhibition (reported as % activation of signal), % at 10 µM; 360,000 tested, 0.83% active; AID 588458; in the data active means inhibition above about 50%
Hits are given with their value.

C[C@@H]1CCCCO[C@H](CN(C)S(=O)(=O)c2ccccc2)[C@H](C)CN([C@@H](C)CO)C(=O)c2cc(NC(=O)Cc3ccccc3)ccc2O1 was read as F508del corr inactive.
Screening Cc1ccc(-c2nn3c(C)nnc3s2)cc1NC(=O)c1ccc(-c2ccc(Cl)cc2Cl)o1 returned STEP inh 93.4, Scp-1 inhibitor inactive, LMPTP block inactive, SUMO1-SIM PPI inactive and DNMT1 block 65.9.
Screening O=c1c2ccccc2[nH]c2ccc(O)cc12 returned STEP inh inactive, Scp-1 inhibitor 61, LMPTP block inactive, F508del corr inactive, SUMO1-SIM PPI inactive and DNMT1 block inactive.
Screening Cc1ccc(C)c(NC(=O)c2ccc3c(=O)n4c(nc3c2)CCC4)c1 returned STEP inh inactive, Scp-1 inhibitor inactive, LMPTP block inactive, F508del corr inactive, SUMO1-SIM PPI inactive and DNMT1 block inactive.
O=S(=O)(Nc1cc(Sc2cccc3cccnc23)c(O)c2ccccc12)c1ccccc1 was read as F508del corr 25.9.
`CCN(C(=O)COc1ccc2ccc(=O)oc2c1)C1CCCCC1` gave STEP inh inactive, Scp-1 inhibitor inactive, LMPTP block inactive, F508del corr 18, SUMO1-SIM PPI inactive and DNMT1 block inactive.
Screening CNC(=O)C[C@@H]1CC[C@H]2[C@H](COc3ccc(NC(=O)Nc4ccc(F)c(F)c4)cc3C(=O)N2C)O1 returned F508del corr inactive.
Screening COc1ccc(-c2cc(C#N)nc(N3CCN(C)CC3)n2)cc1 returned STEP inh inactive, Scp-1 inhibitor inactive, LMPTP block inactive, F508del corr inactive, SUMO1-SIM PPI inactive and DNMT1 block inactive.
Screening COc1ccc(CCC(=O)N2CCN(S(=O)(=O)c3ccc(C)cc3)CC2)cc1 returned STEP inh inactive, Scp-1 inhibitor inactive, LMPTP block inactive, F508del corr inactive, SUMO1-SIM PPI inactive and DNMT1 block inactive.
`CCCn1c(SCC(=O)Nc2ccc3c(c2)OCO3)n[nH]c1=O` gave STEP inh inactive, Scp-1 inhibitor inactive, LMPTP block inactive, F508del corr inactive, SUMO1-SIM PPI 35 and DNMT1 block inactive.
CCNC(=O)C1(C)CCN(C(=O)c2cc(F)ccc2C)C1 (stereo unspecified) was read as STEP inh inactive, LMPTP block inactive, F508del corr 16, SUMO1-SIM PPI inactive and DNMT1 block inactive.
For S=C(c1ccccc1)N1CCN(C(=S)c2ccccc2)CC1 the results were STEP inh inactive, Scp-1 inhibitor inactive, LMPTP block inactive, SUMO1-SIM PPI inactive and DNMT1 block inactive.
`N#C[C@H]1[C@@H](c2ccc(C3=CCCC3)cc2)[C@@H](CO)N1C(=O)c1ccccn1` gave F508del corr inactive.
`Cc1onc(-c2ccccc2Cl)c1C(=O)N1CCN(c2cccc(Cl)c2)CC1` gave STEP inh inactive, Scp-1 inhibitor inactive, LMPTP block inactive, F508del corr 8.1, SUMO1-SIM PPI inactive and DNMT1 block inactive.
`Cc1[nH]n(C(N)=S)c(=O)c1N=Nc1cccc([N+](=O)[O-])c1C` gave STEP inh inactive, Scp-1 inhibitor inactive, LMPTP block inactive, SUMO1-SIM PPI inactive and DNMT1 block inactive.
For C[C@@H]1CN([C@@H](C)CO)C(=O)c2cc(NC(=O)c3ccncc3)ccc2O[C@@H](C)CCCCO[C@H]1CN(C)Cc1ccc2c(c1)OCO2 the results were F508del corr inactive.
For COc1ccc2c3c([nH]c2c1)[C@H](CO)N(C(=O)NC(C)C)CC31CCN(Cc2ccccc2)CC1 the results were F508del corr inactive.
Screening Cc1ccc(NC(=O)CSc2ccccc2NC(=O)c2ccccc2)cc1Cl returned STEP inh inactive, Scp-1 inhibitor inactive, LMPTP block inactive, SUMO1-SIM PPI inactive and DNMT1 block inactive.
`O=C(Cn1ccc2ccccc2c1=O)NCCC(=O)Nc1cccc(Cl)c1` gave STEP inh inactive, Scp-1 inhibitor inactive, LMPTP block inactive, SUMO1-SIM PPI inactive and DNMT1 block inactive.
For O=C(Nc1ccc(Nc2ccncc2)cc1)c1ccc(Nc2ccnc3ccc([N+](=O)[O-])cc23)cc1 the results were STEP inh 85, Scp-1 inhibitor inactive, LMPTP block 78, F508del corr inactive, SUMO1-SIM PPI 128 and DNMT1 block inactive.
For CCC(=O)c1ccc(OCC(=O)Nc2nc(-c3cccnc3)cs2)cc1 the results were STEP inh inactive, Scp-1 inhibitor inactive, LMPTP block inactive, F508del corr inactive, SUMO1-SIM PPI 46 and DNMT1 block inactive.
For COc1ccc(S(=O)(=O)N(C)C[C@H]2OCCCC[C@@H](C)Oc3ccc(NC(=O)NC4CCCCC4)cc3C(=O)N([C@@H](C)CO)C[C@@H]2C)cc1 the results were F508del corr inactive.
Screening CN(C)c1ccc(C=Cc2nccc3ccccc23)cc1 returned STEP inh inactive, LMPTP block inactive, F508del corr inactive, SUMO1-SIM PPI inactive and DNMT1 block 69.
Screening CC(=O)Nc1ccc(S(=O)(=O)NCC(C)NS(=O)(=O)c2ccc(NC(C)=O)cc2)cc1 (stereo unspecified) returned STEP inh inactive, Scp-1 inhibitor inactive, LMPTP block inactive, SUMO1-SIM PPI inactive and DNMT1 block inactive.
For COc1ccc(Nc2nnc(-c3ccc(C(N)=O)cc3)c3ccccc23)cc1 the results were STEP inh inactive, Scp-1 inhibitor inactive, LMPTP block inactive, F508del corr inactive, SUMO1-SIM PPI inactive and DNMT1 block inactive.
For Cc1ccc(S(=O)(=O)Nc2ccc3c(c2)CC(=O)N([C@@H](C)CO)C[C@@H](C)[C@H](CN(C)CC2CC2)O3)cc1 the results were F508del corr inactive.
For Cc1c(Cl)cccc1NS(=O)(=O)c1ccc2c(c1)C1C=CCC1C(c1ccc(C(=O)O)cc1)N2 (stereo unspecified) the results were STEP inh inactive, Scp-1 inhibitor inactive, LMPTP block inactive, SUMO1-SIM PPI 50.3 and DNMT1 block 87.1.
`COc1cc(C(=O)N/N=C/c2cc([N+](=O)[O-])cs2)cc(OC)c1OC` gave STEP inh inactive, Scp-1 inhibitor inactive, LMPTP block inactive, SUMO1-SIM PPI inactive and DNMT1 block inactive.
For Cc1ccc2nc(SCC(=O)Nc3ccc(Cl)cc3)nc(=O)n2c1 the results were STEP inh inactive, Scp-1 inhibitor inactive, LMPTP block inactive, F508del corr inactive, SUMO1-SIM PPI 86.2 and DNMT1 block inactive.
For C=CC(=O)Nc1cccc(Oc2ccnc3[nH]ccc23)c1 the results were STEP inh 54.2, Scp-1 inhibitor inactive, LMPTP block inactive, SUMO1-SIM PPI 56.6 and DNMT1 block inactive.
COc1ccc2[nH]c(C(=O)N/N=C/c3ccc(O)cc3O)cc2c1 was read as STEP inh inactive, Scp-1 inhibitor inactive, LMPTP block inactive, F508del corr 12, SUMO1-SIM PPI inactive and DNMT1 block inactive.

From PubChem
